Data taken from ChEMBL document CHEMBL4385626, “SAR optimization studies on modified salicylamides as a potential treatment for acute myeloid leukemia through inhibition of the CREB pathway” (Bioorg Med Chem Lett, 2019).
Activity calls are given as the source filed them. The calls are words filed in the database; no cut-off is given here.

Legend:
[1] = test system: HL-60; assay: Cytotoxicity against human HL60 cells incubated for 3 days by CellTiter-Glo luminescent assay; type: functional, cell-based; details: HL-60, 72 h
Method in brief: (§1)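 CellTiter-Glo viability read-out on leukemia cell lines. IC50 reported as the average of triplicates.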

[2] = test system: KG-1; assay: Cytotoxicity against human KG1 cells incubated for 3 days by CellTiter-Glo luminescent assay; type: functional, cell-based; details: KG-1, 72 h; method in brief: as §1
[3] = test system: Jurkat; assay: Cytotoxicity against human Jurkat cells incubated for 3 days by CellTiter-Glo luminescent assay; type: functional, cell-based; details: 72 h; method in brief: as §1
[4] = test system: NALM-6; assay: Cytotoxicity against human NALM6 cells incubated for 3 days by CellTiter-Glo luminescent assay; type: functional, cell-based; details: NALM-6, 72 h; method in brief: as §1
[5] = test system: Bone marrow cell; assay: Cytotoxicity against human bone marrow cells incubated for 3 days by CellTiter-Glo luminescent assay; type: cell-based; details: 72 h
[6] = Metabolic stability in human liver microsomes assessed as half life in presence of NADPH by LC-MS/MS analysis; type: ADME, Microsome
[7] = Metabolic stability in mouse liver microsomes assessed as half life in presence of NADPH by LC-MS/MS analysis; type: ADME, Microsome
[8] = Elimination half life in NSG mouse at 2 mg/kg, iv measured after 7 to 150 mins by LC/MS/MS analysis; type: ADME, organism-based; details: in vivo, read-out: beta t1/2 (converted)
Method in brief: (§2)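 Single IV dose of 2 mg/kg to NSG mice (NOD.Cg-Prkdc scid Il2rg tm1Wjl/SzJ), vehicle DMSO/Kolliphor EL/water (3/5/82). Compound levels measured in plasma at various times after injection. PK parameters derived from the plasma time-concentration profiles.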

[9] = AUC (0 to t) in NSG mouse at 2 mg/kg, iv measured after 7 to 150 mins by LC/MS/MS analysis; type: ADME, organism-based; details: in vivo; method in brief: as §2
[10] = AUC (0 to infinity) in NSG mouse at 2 mg/kg, iv measured after 7 to 150 mins by LC/MS/MS analysis; type: ADME, organism-based; design: dose 2 mg/kg, time infinity, route intravenous; details: in vivo; method in brief: as §2
[11] = MRT (0 to infinity) in NSG mouse at 2 mg/kg, iv measured after 7 to 150 mins by LC/MS/MS analysis; type: ADME, organism-based; details: in vivo; method in brief: as §2
[12] = Apparent volume of distribution in NSG mouse at 2 mg/kg, iv measured after 7 to 150 mins by LC/MS/MS analysis; type: ADME, organism-based; details: in vivo; method in brief: as §2
[13] = Clearance in NSG mouse at 2 mg/kg, iv measured after 7 to 150 mins by LC/MS/MS analysis; type: ADME, organism-based; details: in vivo; method in brief: as §2
[14] = Volume of distribution at steady state in NSG mouse at 2 mg/kg, iv measured after 7 to 150 mins by LC/MS/MS analysis; type: ADME, organism-based; details: in vivo; method in brief: as §2
[15] = test system: HL-60; assay: Induction of apoptosis in human HL60 cells assessed as early apoptotic cells at 1 uM incubated for 1 day by AnnexinV/DAPI double staining based flow cytometric analysis (reference value: 3.2 +/- 0.1%); type: functional
[16] = test system: HL-60; assay: Induction of apoptosis in human HL60 cells assessed as late apoptotic cells at 1 uM incubated for 1 day by AnnexinV/DAPI double staining based flow cytometric analysis (reference value: 1.2 +/- 0.03%); type: functional
[17] = test system: HL-60; assay: Induction of apoptosis in human HL60 cells assessed as PARP cleavage level at 1 uM incubated for 1 day by DAPI staining based flow cytometric analysis (reference value: 1.2 +/- 0.1%); type: functional
[18] = test system: HL-60; assay: Induction of cell cycle arrest in human HL60 cells assessed as S phase at 1 uM incubated for 1 day by DAPI staining based flow cytometric analysis (reference value: 27.5 +/- 0.57%); type: functional
[19] = test system: HL-60; assay: Induction of cell cycle arrest in human HL60 cells assessed as cyclin B expression in G2 phase by measuring as fluorescence intensity level at 1 uM incubated for 1 day by flow cytometric analysis (reference value: 1196.33 +/- 40.48); type: functional
[20] = species: Homo sapiens; assay: Inhibition of CREB in human HL60 cells assessed as downregulation of RFC3 gene expression at 1 uM incubated for 1 day by RT-qPCR analysis; type: cell-based
Method in brief: (§3)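 HL60 cells given 1 μM compound for 1 d. RFC3 and POLD2 mRNA measured by RT-qPCR and normalized to 7SL lncRNA. Results given as mean of three independent experiments ± SEM.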

[21] = species: Homo sapiens; assay: Inhibition of CREB in human HL60 cells assessed as downregulation of POLD2 gene expression at 1 uM incubated for 1 day by RT-qPCR analysis; type: cell-based; method in brief: as §3

N#Cc1ccc(NC(=O)c2ccc3cccnc3c2O)cc1
IC50 [1]: 370 nM | IC50 [2]: 2320 nM | IC50 [3]: 180 nM | IC50 [4]: 130 nM | IC50 [5]: 3.07 µM | half-life [6]: 124 min | half-life [7]: 157 min | half-life [8]: 83.4 min | AUC(0-t) [9]: 4070 ng·h/mL | AUC(0-inf) [10]: 4090 ng·h/mL | MRT inf [11]: 27.5 min | Vz [12]: 0.00098 mg/ng/mL | CL [13]: 0.00049 mg/ng/mL/h | Vdss [14]: 0.00022 mg/ng/mL | Activity [15]: 6.3% | Activity [16]: 3% | Activity [17]: 17.3% | Activity [18]: 33.7% | FI [19]: 875.33 | inhibition [20]: inactive | inhibition [21]: inactive
